# Results published in ChEMBL document CHEMBL1772965, “Analogues and derivatives of oncrasin-1, a novel inhibitor of the C-terminal domain of RNA polymerase II and their antitumor activities” (J Med Chem, 2011).
# Key:
# [1] = Cytotoxicity against mutant K-ras-transformed human T29Kt1 cells assessed as cell viability after 3 days by sulforhodamine B assay; format: functional, cell-based; conditions: T29Kt1, 72 h
# Outline: (§1)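 Monolayer cultures were grown in RPMI-1640 or DMEM with 10% heat-inactivated fetal calf serum and penicillin/streptomycin, at 37°C and 5% CO2. Cells were exposed for 3 days to compound from 10−4.5 M (31.6 μM) down to 10−8 M (10 nM), with 1% DMSO as the control. Viability was read by sulforhodamine B. IC50 was the dose halving surviving cells versus control, run in quadruplicate and repeated at least three times.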
# [2] = Cytotoxicity against human T29 cells assessed as cell viability after 3 days by sulforhodamine B assay; format: cell-based; conditions: T29, 72 h; outline: as §1
# [3] = system: NCI-H460; experiment: Cytotoxicity against human H460 cells assessed as cell viability after 3 days by sulforhodamine B assay; format: functional, cell-based; conditions: NCI-H460, 72 h; outline: as §1
# [4] = Stability of compound at pH 6; format: physicochemical; conditions: buffer
# [5] = Stability of compound at pH 4; format: physicochemical; conditions: buffer
# [6] = Stability of compound at pH 2; format: physicochemical; conditions: buffer
# [7] = Stability of compound at pH 7.4; format: physicochemical; conditions: buffer
# [8] = Stability of compound at pH 9; format: physicochemical; conditions: buffer
SMILES,IC50 [1] [µM],IC50 [2] [µM],IC50 [3] [nM],Stability [4],Stability [5],Stability [6],Stability [7],Stability [8]
OCCCc1cn(Cc2ccccc2)c2ccccc12,> 31.6,> 31.6,> 31600,,,,,
OCc1cn(Cc2cccc(C(F)(F)F)c2)c2ccccc12,0.56,> 31.6,39,Stable,Stable,Unstable,Stable,Stable
O=Cc1cn(Cc2ccc(Cl)cc2)c2ccc(Cl)cc12,10,> 31.6,400,,,Stable,Stable,
O=C(NC1CCCCC1)OCc1cn(Cc2ccc(Cl)cc2)c2ccccc12,0.2,> 31.6,20,,,,,
CC(=O)c1cn(Cc2ccccc2Cl)c2ccccc12,> 31.6,> 31.6,> 31600,,,,,
O=Cc1cn(Cc2ccc(Br)cc2)c2ccccc12,0.25,> 31.6,31,,,Stable,Stable,
O=Cc1cn(Cc2cccc(C(F)(F)F)c2)c2ccccc12,1.78,> 31.6,140,,,Stable,Stable,
O=Cc1cn(Cc2ccc(C(F)(F)F)cc2)c2ccccc12,> 31.6,> 31.6,1580,,,Stable,Stable,
CC(=O)OCc1cn(Cc2ccc(Cl)cc2)c2ccccc12,0.063,> 31.6,39,,,,,
O=Cc1cn(Cc2cccc(Cl)c2)c2ccc(F)cc12,1.5,> 31.6,370,,,Stable,Stable,
O=C(O)c1cn(Cc2ccc(Cl)cc2)c2ccccc12,> 31.6,> 31.6,> 31600,,,,,
COC(=O)c1cn(Cc2ccc(Br)cc2)c2ccccc12,6.3,5,5000,,,,,
O=Cc1cn(Cc2cccc(F)c2)c2ccccc12,2.63,> 31.6,31,,,Stable,Stable,
O=Cc1cn(Cc2ccc(Cl)cc2Cl)c2ccccc12,1.58,> 31.6,100,,,Stable,Stable,
COCc1cn(Cc2ccc(Cl)cc2)c2ccccc12,7.94,> 31.6,1990,,,,,
O=Cc1cn(Cc2ccc(Cl)cc2)c2cc(F)ccc12,9.19,> 31.6,120,,,Stable,Stable,
N#Cc1cn(Cc2cccc(Cl)c2)c2ccccc12,> 31.6,> 31.6,> 31600,,,,,
Cc1cn(Cc2ccc(Cl)cc2)c2ccccc12,> 31.6,> 31.6,> 31600,,,,,
OCCc1cn(Cc2ccc(Cl)cc2)c2ccccc12,> 31.6,> 31.6,> 31600,,,,,
O=Cc1cn(Cc2cccc(Br)c2)c2ccccc12,1.58,> 31.6,39,,,Stable,Stable,
O=Cc1cn(Cc2ccc(Cl)cc2)c2cc(Br)ccc12,32,21,90,,,Stable,Stable,
O=CC1C(=O)N(Cc2ccc(Cl)cc2)c2cc(Cl)ccc21 (stereo unspecified),18.2,18.6,18200,,,Stable,Stable,
Brc1cccc(Cn2cc(Cc3cn(Cc4cccc(Br)c4)c4ccccc34)c3ccccc32)c1,> 31.6,> 31.6,> 31600,,,,,

SMILES,IC50 [1] [µM],IC50 [2] [µM],IC50 [3] [nM],Stability [4],Stability [5],Stability [6],Stability [7],Stability [8]
O=Cc1cn(CCCOc2ccc(Cl)cc2)c2ccccc12,4.89,> 31.6,45,,,Stable,Stable,
Cc1cccc(Cn2cc(C=O)c3ccccc32)c1,6.3,> 31.6,39,,,Stable,Stable,
O=Cc1cn(Cc2cccc(Cl)c2)c2ccccc12,0.37,> 31.6,37,,,Stable,Stable,
COC(=O)CNCc1cn(Cc2ccc(Cl)cc2)c2ccccc12,5.01,31.6,100,,,,,
O=Cc1cn(Cc2ccccc2F)c2ccccc12,0.31,> 31.6,100,,,Stable,Stable,
c1ccc(Cn2ccc3ccccc32)cc1,> 31.6,> 31.6,> 31600,,,,,
CC(O)c1cn(Cc2ccc(Cl)cc2)c2ccccc12 (stereo unspecified),19.9,> 31.5,25100,,,,,
O=Cc1cn(Cc2ccc(Br)c(Br)c2)c2ccccc12,0.63,> 31.6,63,,,Stable,Stable,
O=C(O)c1cn(Cc2ccccc2)c2ccccc12,> 31.6,> 31.6,> 31600,,,,,
CC(=O)c1cn(Cc2cccc(Cl)c2)c2ccccc12,> 31.6,> 31.6,> 31600,,,,,
O=Cc1cn(Cc2ccc(Cl)cc2)c2ccc(F)cc12,9.09,> 31.6,290,,,Stable,Stable,
O=Cc1cn(Cc2ccc(Cl)cc2)c2ccccc12,2.51,> 31.6,250,,,Stable,Stable,
Cc1ccc(Cn2cc(C=O)c3ccccc32)cc1,3.98,> 31.6,63,,,Stable,Stable,
CC(C)Cn1cc(C=O)c2ccccc21,> 31.6,> 31.6,1990,,,Stable,Stable,
Clc1cccc(Cn2cc(Cc3cn(Cc4cccc(Cl)c4)c4ccccc34)c3ccccc32)c1,> 31.6,> 31.6,> 31600,,,,,
COC(=O)c1cn(Cc2ccc(Cl)cc2)c2ccccc12,25.1,17.7,31600,,,,,
CC(=O)c1cn(Cc2ccccc2)c2ccccc12,> 31.6,> 31.6,10000,,,,,
CC(=O)c1cn(Cc2ccc(Cl)cc2)c2ccccc12,> 31.6,> 31.6,> 31600,,,,,
O=Cc1cn(Cc2ccccc2)c2ccccc12,5,> 31.6,45,,,Stable,Stable,
O=Cc1cn(Cc2ccc([N+](=O)[O-])cc2)c2ccccc12,10,> 31.6,500,,,Stable,Stable,
O=Cc1cn(Cc2cccc([N+](=O)[O-])c2)c2ccccc12,0.5,> 31.6,39,,,Stable,Stable,
OCc1cc2cc(F)ccc2n1Cc1ccc(Cl)cc1,15.1,17.4,11500,,,,,
